From ChEMBL document CHEMBL1759927, “Design, synthesis and X-ray crystallographic study of NAmPRTase inhibitors as anti-cancer agents” (Eur J Med Chem, 2011)
pIC50: −log10 of the molar value. One block for each molecule: values may come before it.

What was measured:
MCF7 [1] = test: Antitumor activity against human MCF7 cells after 6 days by SRB assay; type: functional; design: concentration or dose not given beside the values
How it was run: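 MCF7 breast cancer cells were grown in RPMI 1640 with 10% FBS and antibiotic-antimycotic at 37 °C under 5% CO2. They were seeded at 50,000 cells/mL and exposed to inhibitor for six days. Cells were fixed with ice-cold TCA for 1 h, stained with SRB for 30 min at RT, washed with 1% acetic acid and solubilized in 10 mM Tris. A515 was read. […].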

K562 = test: Cytotoxicity against human K562 cells after 6 days by SRB assay; type: functional, cell-based; settings: K562, 144 h
How it was run: (§1)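 Cells were plated at 50,000 cells/mL in a humidified 5% CO2 atmosphere at 37 °C and incubated with inhibitors for six days. They were then fixed 1 h in cold TCA, stained 30 min at RT with SRB, washed with 1% acetic acid and solubilized in 10 mM Tris before reading at 515 nm. Means of four duplicate samples were expressed relative to solvent control, with IC50 from nonlinear regression.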

MCF7 [2] = test: Antitumor activity against human MCF7 cells at 10 uM after 6 days by SRB assay; type: functional, cell-based; settings: MCF7, 144 h
How it was run: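 MCF7 cells were cultured in RPMI 1640 with 10% FBS at 37 °C and 5% CO2, plated at 50,000 cells/mL, and given a fixed 10 µM compound for six days. Viability was read by SRB staining after TCA fixation, Tris solubilization and absorbance at 515 nm. […], as means of three experiments with standard deviations.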

A549 = test: Cytotoxicity against human A549 cells after 6 days by SRB assay; type: functional, cell-based; settings: A549, 144 h; how it was run: as §1
SNU-638 = test: Cytotoxicity against human SNU638 cells after 6 days by SRB assay; type: functional, cell-based; settings: SNU-638, 144 h; how it was run: as §1
[3] = target: Nicotinamide phosphoribosyltransferase (Homo sapiens, UniProt P43490); test: Inhibition of human NAmPRTase by HPLC analysis
Chain of Nicotinamide phosphoribosyltransferase (P43490 whole entry): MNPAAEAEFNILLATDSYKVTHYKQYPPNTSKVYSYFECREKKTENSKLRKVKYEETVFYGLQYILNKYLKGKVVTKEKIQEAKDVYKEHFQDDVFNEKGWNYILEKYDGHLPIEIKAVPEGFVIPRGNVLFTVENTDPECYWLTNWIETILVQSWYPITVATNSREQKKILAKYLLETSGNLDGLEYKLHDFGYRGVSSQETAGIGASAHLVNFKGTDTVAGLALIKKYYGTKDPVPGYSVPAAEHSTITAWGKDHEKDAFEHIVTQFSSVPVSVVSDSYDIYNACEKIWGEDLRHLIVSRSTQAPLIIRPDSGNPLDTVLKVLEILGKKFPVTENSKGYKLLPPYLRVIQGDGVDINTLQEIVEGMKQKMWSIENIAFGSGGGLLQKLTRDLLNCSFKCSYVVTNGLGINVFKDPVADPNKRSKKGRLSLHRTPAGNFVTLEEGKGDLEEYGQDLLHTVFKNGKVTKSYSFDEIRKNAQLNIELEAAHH

HCT-116 = test: Cytotoxicity against human HCT116 cells after 6 days by SRB assay; type: functional, cell-based; settings: HCT-116, 144 h; how it was run: as §1
HT-1080 = test: Cytotoxicity against human HT1080 cells after 6 days by SRB assay; type: functional, cell-based; settings: HT-1080, 144 h; how it was run: as §1

SMILES: O=C(/C=C/c1cncnc1)NCCCCC1CCN(C(=O)c2ccccc2)CC1
Cell survival (% of control) (MCF7 [1]): 86.8%

SMILES: Nc1ncc(/C=C/C(=O)NCCCCC2CCN(C(=O)c3ccccc3)CC2)cn1
Cell survival (% of control) (MCF7 [1]): 103.4%

pIC50 (MCF7 [2]): 5.89
pIC50 [3]: 4.69
SMILES: O=C(/C=C/c1ccc[nH]1)NCCCCC1CCN(C(=O)c2ccccc2)CC1
pIC50 (K562): 5.85
pIC50 (A549): 5.31
pIC50 (SNU-638): 5.77
pIC50 (HCT-116): 6.52
Cell survival (% of control) (MCF7 [1]): 4.5%
pIC50 (HT-1080): 5.49

SMILES: O=C(/C=C/c1cn[nH]c1)NCCCCC1CCN(C(=O)c2ccccc2)CC1
Cell survival (% of control) (MCF7 [1]): 101.7%

SMILES: O=C(/C=C/c1c[nH]cn1)NCCCCC1CCN(C(=O)c2ccccc2)CC1
Cell survival (% of control) (MCF7 [1]): 102.9%

SMILES: O=C(/C=C/c1c[nH]c2ccccc12)NCCCCC1CCN(C(=O)c2ccccc2)CC1
Cell survival (% of control) (MCF7 [1]): 103.3%

SMILES: O=C(/C=C/c1ccccc1[N+](=O)[O-])NCCCCC1CCN(C(=O)c2ccccc2)CC1
Cell survival (% of control) (MCF7 [1]): 102.7%

SMILES: O=C(/C=C/c1cccc([N+](=O)[O-])c1)NCCCCC1CCN(C(=O)c2ccccc2)CC1
Cell survival (% of control) (MCF7 [1]): 103.1%

SMILES: O=C(/C=C/c1cccn1CCC(CO)CO)NCCCCC1CCN(C(=O)c2ccccc2)CC1
Cell survival (% of control) (MCF7 [1]): 105%

SMILES: O=C(/C=C/c1cnn(CCC(CO)CO)c1)NCCCCC1CCN(C(=O)c2ccccc2)CC1
Cell survival (% of control) (MCF7 [1]): 106.6%

SMILES: O=C(/C=C/c1cn(CCC(CO)CO)cn1)NCCCCC1CCN(C(=O)c2ccccc2)CC1
Cell survival (% of control) (MCF7 [1]): 104.3%

SMILES: O=C(/C=C/c1cn(CCC(CO)CO)c2ccccc12)NCCCCC1CCN(C(=O)c2ccccc2)CC1
Cell survival (% of control) (MCF7 [1]): 104.9%

SMILES: Cn1cccc1/C=C/C(=O)NCCCCC1CCN(C(=O)c2ccccc2)CC1
Cell survival (% of control) (MCF7 [1]): 103.6%

SMILES: Nc1ccccc1/C=C/C(=O)NCCCCC1CCN(C(=O)c2ccccc2)CC1
Cell survival (% of control) (MCF7 [1]): 106.3%

SMILES: Nc1cccc(/C=C/C(=O)NCCCCC2CCN(C(=O)c3ccccc3)CC2)c1
Cell survival (% of control) (MCF7 [1]): 103.9%

pIC50 (MCF7 [2]): 6.17
SMILES: O=C(/C=C/c1cccnc1)NCCCCC1CCN(C(=O)c2ccccc2)CC1 [DAPORINAD]
pIC50 (K562): < 4.70
pIC50 (A549): > 6.80
pIC50 (SNU-638): > 6.80
pIC50 (HCT-116): > 6.80
Cell survival (% of control) (MCF7 [1]): 5.6%
pIC50 (HT-1080): > 6.80

SMILES: Cc1c2ccncc2c(C)c2c1[nH]c1ccccc12 [ELLIPTECINE]
pIC50 (K562): 6.42
pIC50 (A549): 6.33
pIC50 (SNU-638): 5.79
pIC50 (HCT-116): 6.39
pIC50 (HT-1080): 6.68
